# Compounds with a hit are over-represented: about 1.3% of the library has one in this group of screens.
# DAGLB inh – DAGLB lipase inhibitors, primary screen, biochemical, fluorescence, HTS; Diacylglycerol lipase-beta (Homo sapiens), Q8NCG7; HEK293T DAGLB membrane lysate, EnzChek fluorogenic substrate; inhibition, % at 5.17 µM; 340,000 tested, 0.059% active; in the data active means inhibition above about 34%;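 further: 0% = enzyme with vehicle and 100% = wells lacking enzyme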
# ANO1 activ – TMEM16A chloride channel activators or potentiators, primary screen, cell-based, HTS; HEK293 TMEM16A/YFP-H148Q/I152L, iodide quench fluorescence; stronger effect = lower value; B-score at 10 µM; 340,000 tested, 0.3% active; AID 623877, 2012;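 active means fluorescence-ratio B-score plate-corrected deviation score at least 3 library SD below zero, with starting fluorescence score within 5 deviations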;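 further: channel opened by trigger with iodide after compound preincubation; score built on the fluorescence ratio of max minus min over baseline; more negative score means more quench and so TMEM16A activation or potentiation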
# Target sequence (Q8BHY3 whole entry, looked up): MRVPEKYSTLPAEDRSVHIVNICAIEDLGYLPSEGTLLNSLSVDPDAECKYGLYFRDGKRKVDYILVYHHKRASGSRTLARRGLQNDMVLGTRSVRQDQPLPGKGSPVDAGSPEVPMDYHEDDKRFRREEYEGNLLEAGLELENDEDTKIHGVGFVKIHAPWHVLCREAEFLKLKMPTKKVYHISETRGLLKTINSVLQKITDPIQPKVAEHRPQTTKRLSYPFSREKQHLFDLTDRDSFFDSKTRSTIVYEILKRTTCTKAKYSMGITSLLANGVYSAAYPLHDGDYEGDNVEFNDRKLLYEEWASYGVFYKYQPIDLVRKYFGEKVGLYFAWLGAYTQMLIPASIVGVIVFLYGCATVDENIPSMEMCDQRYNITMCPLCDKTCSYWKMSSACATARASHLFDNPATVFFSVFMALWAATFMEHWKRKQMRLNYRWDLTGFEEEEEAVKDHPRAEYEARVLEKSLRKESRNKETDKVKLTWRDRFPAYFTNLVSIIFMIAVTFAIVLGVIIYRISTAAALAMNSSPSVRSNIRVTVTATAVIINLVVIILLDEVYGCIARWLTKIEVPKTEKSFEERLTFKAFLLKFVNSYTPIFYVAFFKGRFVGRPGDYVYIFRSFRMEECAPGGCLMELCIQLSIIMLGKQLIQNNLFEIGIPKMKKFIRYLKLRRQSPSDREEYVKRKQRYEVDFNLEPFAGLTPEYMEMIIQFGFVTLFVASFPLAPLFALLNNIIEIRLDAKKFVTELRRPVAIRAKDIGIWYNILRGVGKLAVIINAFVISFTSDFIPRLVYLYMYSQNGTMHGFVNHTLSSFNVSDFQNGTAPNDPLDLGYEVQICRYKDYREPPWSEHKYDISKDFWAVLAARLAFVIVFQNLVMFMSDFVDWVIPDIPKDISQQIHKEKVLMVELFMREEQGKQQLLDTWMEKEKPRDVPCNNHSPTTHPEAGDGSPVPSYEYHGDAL
# MT1-MMP act inh – blockers of MT1-MMP proenzyme processing, primary screen, HT1080 RFP-PRO-GFP cells, GFP/RFP fluorescence | Matrix metalloproteinase-14 (Homo sapiens), P50281 | GFP/RFP ratio fluorescence, overnight; percent of plate control window, DMSO zero | GFP/RFP ratio change, % at 20 µM | 360,000 tested, 0.061% active | AID 651647, 2012;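 active means GFP/RFP ratio change of at least 30% with cell ATP level not reduced by more than half and red fluorescence within 50% of control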
#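 Assay system: RFP-PRO-GFP reporter HT1080 cells; read-out basis: GFP/RFP fluorescence ratio; benchmarks: DMSO wells and RFP-L50D-GFP cells; doses: 20 µM single dose, 1% DMSO; schedule: overnight cell settling, then overnight compound exposure, 37 °C, 5% CO2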
# ANO1 block – TMEM16A chloride channel inhibitors, primary screen, cell-based, HTS; Anoctamin-1 (Mus musculus), Q8BHY3; HEK293 TMEM16A/YFP iodide influx fluorescence, ionomycin; normalized B-score (activity score, 25-100; higher = stronger inhibition) at 10 µM; 310,000 tested, 1.2% active;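 active means ratio plate-corrected score three or more library SD toward inhibition, starting fluorescence score within five deviations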;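 further: score derived from kinetic fluorescence span divided by baseline fluorescence per well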
# TMEM16A reconf – TMEM16A chloride channel inhibitors, confirmation, cell-based, re-confirmation | shares compounds with ANO1 block | HEK293 TMEM16A/YFP-H148Q, iodide quench fluorescence; ionomycin added to raise cell calcium | inhibition, % at 10 µM | 2,300 tested, 39% active;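 active means mean duplicate percent inhibition, scaled so buffer wells are 0 and the reference blocker 100, over three buffer SD above buffer mean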
# TMEM16A Ca cntr – calcium mobilization in TMEM16A/YFP HEK293 cells, confirmation, counter-screen for TMEM16A inhibitor project | calcium response (% of ionomycin), % at 10 µM | 2,300 tested, 2% active | shares compounds with ANO1 block | AID 652231, 2013 | Fluo4 calcium mobilization;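 active means duplicate-averaged calcium signal over 20% of the ionomycin maximum, relative to buffer baseline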;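 further: each well's signal is peak minus trough fluorescence divided by its pre-addition baseline; 0% = buffer wells and 100% = ionomycin wells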
# Parental YFP cnt – iodide YFP quench changes in parental YFP-HEK293, counter-screen for TMEM16A inhibitor project, cell-based; shares compounds with ANO1 block; ionomycin; YFP ratio F(max-min)/F0 at 10 µM; 2,300 tested, under 10 active;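 active means yellow fluorescent protein signal ratio exceeding the buffer control mean by over 5 SD of those controls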;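 further: ratio is mean of duplicate wells from kinetic YFP trace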
# ClC-1 inh – ClC-1 chloride channel inhibition, selectivity assay for TMEM16A inhibitor project, cell-based, voltage-dependent ClC-1; shares compounds with ANO1 block; CHO ClC-1-YFP, iodide influx fluorescence quench; iodide control reads 0, buffer control 100; ratio percent, % at 10 µM; 2,300 tested, under 10 active; AID 652236, 2013;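 active means duplicate-mean ratio percent above the mean of iodide-only control wells, which defines zero, plus 5 of their SD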;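 further: higher percent means stronger block of ClC-1 iodide influx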
# Starred values were filed as active, the others as inactive; i = inactive; . = no result given.
SMILES,DAGLB inh,ANO1 activ,MT1-MMP act inh,ANO1 block,TMEM16A reconf,TMEM16A Ca cntr,Parental YFP cnt,ClC-1 inh
COc1ccc(S(=O)(=O)N=N/C=C2\C=CC=CN2O)cc1OC,-2,.,3,.,.,.,.,.
Cc1cccc(NC(=O)CN(C)C(=O)Cc2ccc(-c3ccccc3)cc2)c1C,2,.,-2,.,.,.,.,.
Cc1ccc(N(C)S(=O)(=O)c2ccc(-c3cc(C)no3)s2)cc1,-4,i,-9,25*,33%*,i,-0.98,-12
Cc1ccc(C)c(NC(=O)CSc2sc3c(O)cc(=O)[nH]c3c2C#N)c1,5,i,-4,i,i,i,-1,-16
CCC(C(=O)NCc1ccco1)N(C(=O)CNS(=O)(=O)c1ccccc1)c1ccc(OC)cc1 (stereo not given),1,i,-3,25*,i,i,-0.91,0
Cc1ccc(S(=O)(=O)N2CCN(c3ccnc4cc(Cl)ccc34)CC2)cc1,-2,i,5,100*,i,i,-1.2,-14
CCC(C)NS(=O)(=O)c1ccc(S(=O)(=O)N2CCCC3(CCCCC3)C2)cc1 (stereo not given),-7,i,-23,100*,52%*,i,-1.1,-30
COc1ccccc1OCC(=O)NCC1CCCCC1,-5,i,0,100*,i,i,-1.1,-19
CC(C)S(=O)(=O)NC(=O)C1(C)CCN1C(=O)Cc1ccccc1 (stereo not given),.,.,1,.,.,.,.,.
N#CC1=C(N)N2C(=C(C#N)C1c1cccc(Br)c1)Nc1ccccc12 (stereo not given),-5,i,-28,i,.,.,.,.
CCc1cccc(OCC(=O)Nc2ccc(C)c(S(=O)(=O)N3CCCCCC3)c2)c1,-7,i,3,100*,i,i,-1.2,-4
O=C1CCCc2cc3c(cc21)CC1(C3)Cc2cc3c(cc2C1)C(=O)CCC3,-8,i,-5,25*,20%*,i,-1.2,-10
CNC(=O)c1c(NC(=O)c2ccc(S(=O)(=O)N3CCCc4ccccc43)cc2)sc2c1CCN(C)C2,-1,i,-34,i,i,i,-0.85,-2
Cc1ccc(-c2nc(CS(=O)(=O)CC(=O)N3CCc4ccccc4C3)c(C)o2)cc1,-5,i,2,25*,26%*,i,-0.9,-10
Cc1ccc(-c2csc(NC(=O)CSC3=NCCS3)n2)cc1,-10,i,0,100*,51%*,i,-0.9,-14
Nc1nc(-c2ccccc2)c(-c2ccccc2)n1N,-7,i,-5,i,i,i,-1.2,-10
FC(F)Sc1ccc(NC(=S)NC2CCCCC2)cc1,-4,i,2,i,.,.,.,.
CC(C)Cc1nc(N2CCN(C(=O)c3ccco3)CC2)c(C#N)c2c1CCC2,-4,i,-26,25*,i,i,-1.3,-16
OC(c1ccc(F)c(F)c1)c1nc(-c2cccc(C(F)(F)F)c2)cs1 (stereo not given),.,.,2,.,.,.,.,.
COc1ccc(CC(N)c2csc(Nc3nc(C)cnc3C)n2)cc1 (stereo not given),.,.,-1,.,.,.,.,.
O=C(C=Cc1cccs1)c1ccccc1,-3,i,4,.,.,.,.,.
C[C@@H](C(=O)Nc1ccc2ccccc2c1)[C@H]1C[C@]1(C)[C@H](NC(=O)c1cnccn1)c1ccccc1,-2,i,-2,i,i,i,-1.2,-9
O=C(CCCOc1ccccc1)NCCc1ccccc1,.,i,1,i,.,.,.,.
O=C(N/N=C/c1sc(N2CCOCC2)nc1-c1ccccc1)c1cccc(S(=O)(=O)N2CCOCC2)c1,4,i,-27,i,i,i,-0.89,1
CCOC(=O)C1CCCN(c2ncnc3c2oc2ccccc23)C1 (stereo not given),-6,i,2,100*,28%*,i,-1,-20
SMILES,DAGLB inh,ANO1 activ,MT1-MMP act inh,ANO1 block,TMEM16A reconf,TMEM16A Ca cntr,Parental YFP cnt,ClC-1 inh
CCCCn1c(SCC(=O)NCc2ccc3c(c2)OCO3)nnc1C(CC)N(C)C (stereo not given),2,i,1,.,.,.,.,.
CCN(CC)CCCNC(=O)c1cc2nc(-c3ccccc3)cc(C(F)(F)F)n2n1,0,i,4,100*,i,i,-1.1,-10
N#Cc1ccc(S(=O)(=O)N2CCC(C(=O)N3CCN(Cc4ccc5c(c4)OCO5)CC3)CC2)cc1,-1,i,-8,.,.,.,.,.
COc1ccc(CCCNC(=O)C2(C)Cc3c(-c4ccc5c(c4)OCO5)ccnc3O2)cc1 (stereo not given),.,.,-1,.,.,.,.,.
CCCCC1SC(N)=NC1=O (stereo not given),-2,i,0,.,.,.,.,.
CC1CCN(c2oc(Cc3cccc4ccccc34)nc2C#N)CC1,-14,i,6,25*,i,i,-1.1,-10
Cc1ccc(C)n1-n1c(C)nc2sc(-c3ccccc3)cc2c1=O,-8,i,-7,100*,i,i,-0.94,2
O=C(OCc1ccccc1Cl)c1ccccc1C(=O)c1ccccc1,-14,i,-3,100*,i,i,-0.92,-18
CCOC(=O)Cc1ccc(NC(=O)c2ccc(C(C)(C)C)cc2)cc1,-4,i,-7,100*,32%*,i,-0.91,4
COc1ccc(Cl)c2sc(N(CCN(C)C)C(=O)C3=COCCO3)nc12,0,i,1,.,.,.,.,.
CCCOc1ccc(F)cc1-c1cc(C(=O)Nc2ccccc2)[nH]n1,.,.,0,.,.,.,.,.
O=C(CSc1n[nH]c(-c2ccccc2O)n1)NC1CCCCC1,-3,i,1,100*,i,i,-1.3,12
O=S(=O)(c1cc(Br)ccc1Br)N1CCCCCC1,-8,i,-2,25*,21%*,i,-1,-10

# Bioassay records from PubChem.
